This is an account of results in ChEMBL document CHEMBL3217692, “Synthesis and cytotoxicity evaluation of novel pyrido[3,4-d]pyrimidine derivatives as potential anticancer agents” (2012).

This assay relates to SR. The assay can be described thus: Cytotoxicity against human SR cells assessed as cell growth at 10 uM after 48 hrs by sulforhodamine B assay relative to control. Type of assay: functional. Conditions: read-out: Activity. In short, it runs like this: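 Suspension lines were cultured in RPMI 1640 with 5% FBS and 2 mM L-glutamine, plated at 5000–40 000 cells/well and preincubated 24 h (37 °C, 5% CO2). Compound in DMSO was given at a single 10 μM dose for 48 h. Settled cells were fixed with 80% TCA (final 16%), then stained with SRB and read at 515 nm. Growth percentage was taken relative to time-zero and untreated control absorbances.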

`COc1nccc2c(-c3cccc(F)c3)nc(N)nc12`: the growth at 10 µM was 111%.
